Activity calls are given as the source filed them. The rule behind the calls is not given here.
Assays:
[1] = (§1) Inhibition of human IMPDH
[2] = Inhibition of horse liver alcohol dehydrogenase; set-up: species or system Equus caballus
[3] = Binding affinity to penicillopepsin
Homo sapiens = species on record: Homo sapiens; assay: as §1
[4] = target: Inosine-5'-monophosphate dehydrogenase 1 (Homo sapiens) (UniProt P20839); assay: Inhibition of human IMPDH1 at 100 uM
[5] = target: L-lactate dehydrogenase (Homo sapiens) (UniProt V9HWB9); assay: Inhibition of human LDH at 100 uM
[6] = target: L-lactate dehydrogenase (Homo sapiens) (UniProt V9HWB9); assay: Inhibition of human LDH
NAD kinase [7] = target: T1, NAD kinase (Mycobacterium tuberculosis, UniProt P9WHV7); assay: Inhibition of Mycobacterium tuberculosis NAD kinase by modified HPLC based assay
T1 sequence (P9WHV7 whole entry): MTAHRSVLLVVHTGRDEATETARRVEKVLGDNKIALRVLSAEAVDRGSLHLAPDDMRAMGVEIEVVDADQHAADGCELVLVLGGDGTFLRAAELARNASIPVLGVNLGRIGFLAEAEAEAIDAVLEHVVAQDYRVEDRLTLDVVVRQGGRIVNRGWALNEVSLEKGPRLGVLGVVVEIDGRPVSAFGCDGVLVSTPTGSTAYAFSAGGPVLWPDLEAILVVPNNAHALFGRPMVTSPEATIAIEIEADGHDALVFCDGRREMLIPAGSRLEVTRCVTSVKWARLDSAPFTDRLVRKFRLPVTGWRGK
In short: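 Purified-to-homogeneity M. tuberculosis NAD kinase incubated at 37 °C in 50 mM Tris/HCl pH 8.0, 20 mM MgCl₂ with ATP and NAD substrates, without or with varying inhibitor concentrations. Reaction stopped with HClO₄, neutralized with K₂CO₃, nucleotides resolved by reversed-phase C18 HPLC with potassium phosphate pH 6.0/methanol gradient.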

[8] = target: Inosine-5'-monophosphate dehydrogenase 2 (Homo sapiens) (UniProt P12268); assay: Inhibition of human IMPDH2 at 100 uM
Sequence of Inosine-5'-monophosphate dehydrogenase 2 (Homo sapiens) (P12268 2-514 limits assumed): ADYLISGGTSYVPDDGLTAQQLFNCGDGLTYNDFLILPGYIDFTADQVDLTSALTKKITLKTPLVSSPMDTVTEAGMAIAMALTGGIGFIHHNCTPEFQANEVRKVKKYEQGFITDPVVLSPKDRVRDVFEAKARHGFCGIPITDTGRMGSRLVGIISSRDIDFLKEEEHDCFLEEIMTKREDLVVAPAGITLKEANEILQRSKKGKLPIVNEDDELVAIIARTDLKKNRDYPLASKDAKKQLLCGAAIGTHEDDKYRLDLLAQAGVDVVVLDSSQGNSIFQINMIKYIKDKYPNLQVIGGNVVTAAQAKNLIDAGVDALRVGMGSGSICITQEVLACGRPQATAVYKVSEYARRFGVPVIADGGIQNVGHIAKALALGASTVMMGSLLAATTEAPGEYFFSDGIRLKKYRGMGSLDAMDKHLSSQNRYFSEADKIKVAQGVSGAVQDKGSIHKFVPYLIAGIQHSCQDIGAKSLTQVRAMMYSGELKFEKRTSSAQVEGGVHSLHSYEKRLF

[9] = Inhibition of Listeria monocytogenes NADK1
NAD kinase [10] = target: T2, NAD kinase (Homo sapiens, UniProt O95544); assay: Inhibition of human NAD kinase by modified HPLC based assay
T2 sequence (O95544 whole entry): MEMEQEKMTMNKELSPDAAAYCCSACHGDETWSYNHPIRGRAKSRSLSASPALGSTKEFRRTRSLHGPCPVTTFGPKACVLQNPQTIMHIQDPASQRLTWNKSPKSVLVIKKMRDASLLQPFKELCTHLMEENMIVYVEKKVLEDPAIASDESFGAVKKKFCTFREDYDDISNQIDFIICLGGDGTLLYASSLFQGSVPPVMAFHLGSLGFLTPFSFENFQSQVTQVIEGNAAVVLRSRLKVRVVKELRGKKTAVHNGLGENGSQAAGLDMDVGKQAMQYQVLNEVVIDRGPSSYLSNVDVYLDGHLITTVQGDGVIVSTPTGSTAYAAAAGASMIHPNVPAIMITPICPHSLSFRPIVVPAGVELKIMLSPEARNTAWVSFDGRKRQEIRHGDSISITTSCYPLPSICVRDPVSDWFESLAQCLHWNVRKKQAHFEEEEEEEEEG

Sequence of Inosine-5'-monophosphate dehydrogenase 1 (Homo sapiens) (P20839 2-514 limits assumed): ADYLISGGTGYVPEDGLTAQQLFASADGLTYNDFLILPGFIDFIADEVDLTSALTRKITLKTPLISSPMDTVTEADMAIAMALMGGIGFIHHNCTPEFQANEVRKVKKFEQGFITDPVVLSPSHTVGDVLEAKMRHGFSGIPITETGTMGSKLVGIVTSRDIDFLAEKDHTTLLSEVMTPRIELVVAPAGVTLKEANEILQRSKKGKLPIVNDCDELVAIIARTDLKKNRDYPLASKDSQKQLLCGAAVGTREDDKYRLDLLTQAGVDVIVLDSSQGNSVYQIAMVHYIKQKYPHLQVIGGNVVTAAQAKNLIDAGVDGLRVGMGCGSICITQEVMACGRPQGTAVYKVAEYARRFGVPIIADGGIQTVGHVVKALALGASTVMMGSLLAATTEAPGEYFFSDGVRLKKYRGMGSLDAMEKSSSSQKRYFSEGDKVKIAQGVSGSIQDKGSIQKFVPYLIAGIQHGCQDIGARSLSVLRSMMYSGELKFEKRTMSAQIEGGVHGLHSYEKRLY

| Compound | inhibition [4] | inhibition [5] | IC50 (NAD kinase [7]; read-out: IC50) [µM] | inhibition [8] | IC50 (NAD kinase [10]; read-out: IC50) [µM] | further results |
| --- | --- | --- | --- | --- | --- | --- |
| NC(=O)c1csc([C@@H]2O[C@H](COP(=O)(O)OP(=O)(O)OC[C@H]3O[C@@H](n4cnc5c(N)ncnc54)[C@H](O)[C@@H]3O)[C@@H](O)[C@H]2O)n1 [TIAZOFURIN ADENINE DINUCLEOTIDE] |  |  |  |  |  | Ki [1]: 0.1 µM; Ki [2]: 0.001 µM |
| NC(=O)c1csc([C@@H]2O[C@H](COP(=O)(O)OP(=O)(O)OC[C@H]3O[C@@H](n4cnc5c(N)nc(I)nc54)[C@H](O)[C@@H]3O)[C@@H](O)[C@H]2O)n1 |  |  |  |  |  | Ki [1]: 0.02 µM |
| C#Cc1nc(N)c2ncn([C@@H]3O[C@H](COP(=O)(O)OP(=O)(O)OC[C@H]4O[C@@H](c5nc(C(N)=O)cs5)[C@H](O)[C@@H]4O)[C@@H](O)[C@H]3O)c2n1 |  |  |  |  |  | Ki [1]: 0.01 µM |
| COC(=O)[C@H](Cc1ccccc1)OP(=O)(O)[C@H](CC(C)C)NC(=O)[C@H](CC(N)=O)NC(=O)[C@@H](NC(=O)CC(C)C)C(C)C |  |  |  |  |  | Ki [3]: 0.042 µM |
| COC(=O)[C@@H]1Cc2cccc(c2)CNC(=O)C[C@H](NC(=O)[C@@H](NC(=O)CC(C)C)C(C)C)C(=O)N[C@@H](CC(C)C)P(=O)(O)O1 |  |  |  |  |  | Ki [3]: 0.0001 µM |
| Nc1ncnc2c1ncn2[C@@H]1O[C@H](CSSC[C@H]2O[C@@H](n3cnc4c(N)ncnc43)[C@H](O)[C@@H]2O)[C@@H](O)[C@H]1O | inactive | inactive | 45 | inactive | 87 | inhibition (Homo sapiens): inactive; inhibition [6]: inactive; Ki [9]: 20 µM |
| Nc1ncnc2c1nc(-c1ccccc1)n2[C@@H]1O[C@H](CSSC[C@H]2O[C@@H](n3c(-c4ccccc4)nc4c(N)ncnc43)[C@H](O)[C@@H]2O)[C@@H](O)[C@H]1O | inactive | inactive |  | inactive | 45 | IC50 (NAD kinase [7]): Not Active |
| CCc1nc(N)c2ncn([C@@H]3O[C@H](COP(=O)(O)OP(=O)(O)OC[C@H]4O[C@@H](c5nc(C(N)=O)cs5)[C@H](O)[C@@H]4O)[C@@H](O)[C@H]3O)c2n1 |  |  |  |  |  | Ki [1]: 0.001 µM |
| NC(=O)c1cccc([C@@H]2O[C@H](COP(=O)(O)OP(=O)(O)OC[C@H]3O[C@@H](n4cnc5c(N)ncnc54)[C@H](O)[C@@H]3O)[C@@H](O)[C@H]2O)c1 [BENZAMIDEADENINEDINUCLEOSIDE] |  |  | 200 |  |  |  |
| Nc1ncnc2c1ncn2[C@@H]1O[C@H](CSSC[C@H]2O[C@@H](n3c(Br)nc4c(N)ncnc43)[C@H](O)[C@@H]2O)[C@@H](O)[C@H]1O | inactive | inactive | 14 | inactive | 6 |  |
| Nc1ncnc2c1nc(Br)n2[C@@H]1O[C@H](CSSC[C@H]2O[C@@H](n3c(Br)nc4c(N)ncnc43)[C@H](O)[C@@H]2O)[C@@H](O)[C@H]1O | inactive | inactive | 19 | inactive | 6 |  |
| NC(=O)c1csc([C@@H]2O[C@H](CSSC[C@H]3O[C@@H](n4cnc5c(N)ncnc54)[C@H](O)[C@@H]3O)[C@@H](O)[C@H]2O)n1 | inactive | inactive | 80 | inactive | 110 | inhibition (Homo sapiens): inactive; inhibition [6]: inactive |
| C[C@@]1(O)[C@@H](CSSC[C@H]2O[C@@H](n3cnc4c(N)ncnc43)[C@H](O)[C@]2(C)O)O[C@@H](n2cnc3c(N)ncnc32)[C@@H]1O | inactive | inactive |  | inactive |  | IC50 (NAD kinase [7]): Not Active; IC50 (NAD kinase [10]): Not Active |
| C[C@@]1(O)[C@H](O)[C@@H](CSSC[C@H]2O[C@@H](n3cnc4c(N)ncnc43)[C@](C)(O)[C@@H]2O)O[C@H]1n1cnc2c(N)ncnc21 | inactive | inactive | 500 | inactive | 280 |  |
| NC(=O)c1csc([C@@H]2O[C@H](CSSC[C@H]3O[C@@H](c4nc(C(N)=O)cs4)[C@H](O)[C@@H]3O)[C@@H](O)[C@H]2O)n1 | inactive | inactive |  | inactive |  | inhibition (Homo sapiens): inactive; inhibition [6]: inactive; IC50 (NAD kinase [7]): Not Active; IC50 (NAD kinase [10]): Not Active |
